From ChEMBL document CHEMBL4028857, “Anchimerically Activated ProTides as Inhibitors of Cap-Dependent Translation and Inducers of Chemosensitization in Mantle Cell Lymphoma” (J Med Chem, 2017)
Active and inactive are the calls of the source. The rule behind the calls is not given here.

Legend:
Mino [1] = experiment: Antiproliferative activity against human Mino cells at […] preincubated for 48 hrs followed by thymidine addition measure after 16 hrs by Thymidine incorporation assay; format: functional, cell-based
Summary of the method: (§1)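 MCL lines treated 48 h with compound re-added daily, alone or with co-drug (ibrutinib 25 µM where used), then thymidine added for a further 16 h; proliferation read as thymidine incorporation.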

[2] = Half life in HEPES buffer at 80 uM at pH 7.2 by RP-HPLC analysis; format: physicochemical
Summary of the method: (§2)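 Compound at 80 µM in 20 mM HEPES (pH 7.2 or 2.0) incubated at 37 °C; aliquots analyzed by RP-HPLC at 0, 1, 4, 6, 12, 18 and 24 h to follow methylthioalkyl deprotection and derive half-life.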

[3] = Half life in HEPES buffer at 80 uM at pH 2 by RP-HPLC analysis; format: physicochemical; summary of the method: as §2
[4] = biological target: Eukaryotic translation initiation factor 4E-binding protein 1 (Homo sapiens) (UniProt Q13541); experiment: Inhibition of 4EBP1 phosphorylation at Ser 65 residues in human Mino cells at 10 to 25 uM after 48 hrs by Western blot analysis; format: cell-based
Sequence of Eukaryotic translation initiation factor 4E-binding protein 1 (Homo sapiens) (Q13541 whole entry): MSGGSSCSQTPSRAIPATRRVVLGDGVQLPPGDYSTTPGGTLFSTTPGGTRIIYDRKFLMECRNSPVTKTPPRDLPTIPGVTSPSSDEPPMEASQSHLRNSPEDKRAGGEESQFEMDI
Summary of the method: (§3)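 MCL cell lines treated with ProTide 48 h. Lysates were protein-quantified, then immunoblotted.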

[5] = biological target: Eukaryotic translation initiation factor 4E (Homo sapiens) (UniProt P06730); experiment: Inhibition of eIF4E in human Mino cells assessed as down regulation of c-Myc protein expression at 10 to 25 uM after 48 hrs by Western blot analysis; format: cell-based; summary of the method: as §3
Sequence of Eukaryotic translation initiation factor 4E (Homo sapiens) (P06730 whole entry): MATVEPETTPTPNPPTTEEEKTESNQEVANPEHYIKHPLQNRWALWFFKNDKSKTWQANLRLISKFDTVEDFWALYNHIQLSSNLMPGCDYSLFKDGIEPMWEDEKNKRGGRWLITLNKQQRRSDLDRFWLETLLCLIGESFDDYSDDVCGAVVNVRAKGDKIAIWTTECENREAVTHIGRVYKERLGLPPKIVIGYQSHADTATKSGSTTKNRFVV

[6] = biological target: Eukaryotic translation initiation factor 4E-binding protein 1 (Homo sapiens) (UniProt Q13541); experiment: Inhibition of 4EBP1 phosphorylation at Thr 37/46 residues in human Mino cells at 10 to 25 uM after 48 hrs by Western blot analysis; format: cell-based; summary of the method: as §3
Mino [7] = experiment: Antiproliferative activity against human Mino cells at 25 uM preincubated for 48 hrs followed by thymidine addition measure after 16 hrs by Thymidine incorporation assay; format: functional, cell-based
Summary of the method: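 MCL cell lines exposed to ProTide 48 h with fresh compound added every day, then thymidine added for a further 16 h. Proliferation read as thymidine incorporation.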

[8] = Cytotoxicity against human Mino cells assessed as reduction in cell survival at 25 uM after 48 hrs by Annexin V/propidium iodide based flow cytometric analysis
Summary of the method: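 MCL cell lines exposed to ProTide 48 h, re-dosed daily. Survival read by Annexin V/PI staining on flow cytometry.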

Mino [9] = experiment: Antiproliferative activity against human Mino cells at 100 uM preincubated for 48 hrs followed by thymidine addition measure after 16 hrs by Thymidine incorporation assay; format: functional, cell-based; summary of the method: as §1
[10] = AUC (0 to 8 hrs) in Sprague-Dawley rat plasma at 25 mg/kg, po by LC-MS/MS analysis; format: ADME, organism-based; set-up: time < 8 hr, dose 25 mg/kg, route oral
Summary of the method: (§4)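 Female Sprague-Dawley rats (250-274 g, n=3, catheterized femoral/jugular veins) dosed once p.o. by gavage (25 mg/kg) then, after a 3-day washout, i.v. (2.5 mg/kg). Formulation: 10 mg/mL in 0.5% aqueous CMC with 5% DMSO. Serial blood draws to 480 min into K2EDTA; plasma protein-precipitated with acetonitrile plus internal standards; LC-MS/MS (positive MRM); non-compartmental PK; %F from dose-normalized AUC per rat.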

[11] = Volume of distribution in Sprague-Dawley rat at 2.5 mg/kg, iv by LC-MS/MS analysis; format: ADME, organism-based; conditions: in vivo
Summary of the method: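 Female Sprague-Dawley rats (n=3, 250-274 g) with catheters; compound in 0.5% aqueous CMC with 5% DMSO given as a single i.v. injection, 2.5 mg/kg. Blood drawn at 0–480 min into K2EDTA tubes. Plasma precipitated with acetonitrile containing internal standards, then LC-MS/MS in positive MRM mode. Parameters from non-compartmental analysis.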

[12] = Clearance in Sprague-Dawley rat at 2.5 mg/kg, iv by LC-MS/MS analysis; format: ADME, organism-based; conditions: Sprague-Dawley, in vivo; summary of the method: as §4
Plasma = experiment: Prodrug activation in Sprague-Dawley rat plasma assessed as 2-amino-7-(2-(4-chlorophenoxy)ethyl)-9-((2R,3R,4S,5R)-3,4-dihydroxy-5-(phosphonooxymethyl)tetrahydrofuran-2-yl)-6-oxo-6,9-dihydro-1H-purin-7-ium level at 2.5 mg/kg, iv measured at 5 mins by LC-MS/MS analysis; format: organism-based; conditions: in vivo; summary of the method: as §4
[13] = biological target: T1, Adenosine 5'-monophosphoramidase HINT1 (Homo sapiens, UniProt P49773); experiment: Prodrug activation in human Mino cells assessed as Hint1 mediated 2-amino-7-(2-(4-chlorophenoxy)ethyl)-9-((2R,3R,4S,5R)-3,4-dihydroxy-5-(phosphonooxymethyl)tetrahydrofuran-2-yl)-6-oxo-6,9-dihydro-1H-purin-7-ium formation per 5 million cells at 150 uM after 12 hrs by LC-MS/MS analysis; format: cell-based
T1 sequence (P49773 whole entry): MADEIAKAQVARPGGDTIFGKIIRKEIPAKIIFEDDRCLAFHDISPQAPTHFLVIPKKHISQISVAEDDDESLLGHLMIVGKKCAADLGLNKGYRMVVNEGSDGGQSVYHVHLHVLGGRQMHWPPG
Summary of the method: (§5)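 Mantle cell lymphoma cells (five million) grown in RPMI with 10% FBS, penicillin/streptomycin and L-glutamine at 37 °C, 5% CO2, then exposed to 150 µM compound for 12 h at 37 °C. Washed with ice-cold PBS, pellet extracted in MeOH/NH4OAc (60:40) with 80 fmol internal standards, three liquid-N2 freeze–thaw cycles, filtered, dried, redissolved in 20 mM HEPES pH 7.2. Analysed by LC-MS/MS against a standard curve.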

Rattus norvegicus = experiment: AUC (0 to 8 hrs) in Sprague-Dawley rat plasma assessed as 2-amino-7-(2-(4-chlorophenoxy)ethyl)-9-((2R,3R,4S,5R)-3,4-dihydroxy-5-(phosphonooxymethyl)tetrahydrofuran-2-yl)-6-oxo-6,9-dihydro-1H-purin-7-ium at 2.5 mg/kg, iv by LC-MS/MS analysis; format: ADME, organism-based; set-up: time < 8 hr, dose 2.5 mg/kg, route intravenous; conditions: in vivo; summary of the method: as §4
Granta-519 = experiment: Drug uptake in human GRANTA-519 cells assessed per 5 million cells at 150 uM after 12 hrs by LC-MS/MS analysis; format: ADME, cell-based; conditions: granta-519, 12 h
Summary of the method: (§6)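 Five million MCL cells in RPMI/10% FBS with penicillin, streptomycin and L-glutamine were exposed to compound (150 µM) for 12 h at 37 °C. Cells were washed in cold PBS, extracted in MeOH/NH4OAc (60:40) with 80 fmol internal standards, freeze-thawed three times, then filtered and dried. Residue was taken up in HEPES for LC-MS/MS, quantified against an internal-standard curve.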

[14] = Half life in Sprague-Dawley rat at 2.5 mg/kg, iv by LC-MS/MS analysis; format: ADME, organism-based; conditions: in vivo; summary of the method: as §4
Z-138 = experiment: Drug uptake in human Z138 cells assessed per 5 million cells at 150 uM after 12 hrs by LC-MS/MS analysis; format: ADME, cell-based; conditions: z-138, 12 h; summary of the method: as §6
[15] = AUC (0 to 8 hrs) in Sprague-Dawley rat plasma at 2.5 mg/kg, iv by LC-MS/MS analysis; format: ADME, organism-based; set-up: time < 8 hr, dose 2.5 mg/kg, route intravenous; summary of the method: as §4
[16] = Oral bioavailability in Sprague-Dawley rat at 25 mg/kg by LC-MS/MS analysis; format: ADME, organism-based; conditions: in vivo; summary of the method: as §4
[17] = biological target: T1, Adenosine 5'-monophosphoramidase HINT1; experiment: Prodrug activation in human Z138 cells assessed as Hint1 mediated 2-amino-7-(2-(4-chlorophenoxy)ethyl)-9-((2R,3R,4S,5R)-3,4-dihydroxy-5-(phosphonooxymethyl)tetrahydrofuran-2-yl)-6-oxo-6,9-dihydro-1H-purin-7-ium formation per 5 million cells at 150 uM after 12 hrs by LC-MS/MS analysis; format: cell-based; summary of the method: as §5
[18] = Drug uptake in human Mino cells assessed per 5 million cells at 150 uM after 12 hrs by LC-MS/MS analysis; format: ADME, cell-based; summary of the method: as §6
[19] = biological target: T1, Adenosine 5'-monophosphoramidase HINT1; experiment: Prodrug activation in human GRANTA-519 cells assessed as Hint1 mediated 2-amino-7-(2-(4-chlorophenoxy)ethyl)-9-((2R,3R,4S,5R)-3,4-dihydroxy-5-(phosphonooxymethyl)tetrahydrofuran-2-yl)-6-oxo-6,9-dihydro-1H-purin-7-ium formation per 5 million cells at 150 uM after 12 hrs by LC-MS/MS analysis; format: cell-based; summary of the method: as §6

COc1cccc2c1C(=O)c1c(O)c3c(c(O)c1C2=O)C[C@@](O)(C(=O)CO)C[C@@H]3O[C@H]1C[C@H](N)[C@H](O)[C@H](C)O1
Activity (Mino [1]): inactive

CSCCCOP(=O)(NCCc1c[nH]c2ccccc12)OC[C@H]1O[C@@H](n2c[n+](CCOc3ccc(Cl)cc3)c3c(=O)[nH]c(N)nc32)[C@H](O)[C@@H]1O (some centres undefined)
half-life at 80 µM [2]: > 60 h

CSCCCCOP(=O)(NCCc1c[nH]c2ccccc12)OC[C@H]1O[C@@H](n2c[n+](CCOc3ccc(Cl)cc3)c3c(=O)[nH]c(N)nc32)[C@H](O)[C@@H]1O (some centres undefined)
half-life at 80 µM [2]: 10.4 h
half-life at 80 µM [3]: 13 h

C=CC(=O)N1CCC[C@@H](n2nc(-c3ccc(Oc4ccccc4)cc3)c3c(N)ncnc32)C1 [IBRUTINIB]
inhibition [4]: Active
inhibition [5]: Active
inhibition [6]: inactive
Activity (Mino [7]): inactive
Activity [8]: Non-Toxic

C[C@@H]1C[C@H]2[C@@H]3CCC4=CC(=O)C=C[C@]4(C)[C@@]3(F)[C@@H](O)C[C@]2(C)[C@@]1(O)C(=O)CO
Activity (Mino [9]): Active

Nc1nc2c(c(=O)[nH]1)[n+](CCOc1ccc(Cl)cc1)cn2[C@@H]1O[C@H](COP(=O)(O)NCCc2c[nH]c3ccccc23)[C@@H](O)[C@H]1O
AUC(0-t) at 8 h [10]: 31.7 ng·h/mL
Vd [11]: 70 L/kg
clearance [12]: 300 mL/min/kg
Drug metabolism (Plasma): 583 ng/mL
Drug metabolism [13]: 7.49 pmol
AUC (Rattus norvegicus): 13.1 µg·min/mL
Drug uptake (Granta-519): 1.52 pmol
half-life [14]: 2.72 h
Drug uptake (Z-138): 0.163 pmol
AUC(0-t) at 8 h [15]: 147 ng·h/mL
bioavailability [16]: < 1%
Drug metabolism [17]: 0.523 pmol
Drug uptake [18]: 0.59 pmol
Drug metabolism [19]: 5.23 pmol
